Bioassay records from PubChem BioAssay.
dFosB activator – activators of delta FosB homodimer, primary screen, biochemical, fluorescence polarization, TAMRA-CDK5 oligo, single point. activation, % at 25 µM. Protein FosB (Mus musculus), P13346. 0.99% of 340,000 active. purified delta FosB; percent of positive-control signal above neutral wells. AID 493131, 2011;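 active means mean activation above about 17%, with every replicate also reaching it, limit read from the data, passing the limit was not always enough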
SR-BI DiI-HDL act – activators of SR-BI mediated DiI-HDL uptake, primary screen, ldlA[mSR-BI] CHO cells, DiI fluorescence | 3 h; 100 = double the neutral-control signal | activation, % at 12.5 µM | 0.096% of 320,000 active | AID 504775, 2011;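 active means mean replicate activation of at least 60% and every replicate at or above 60%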;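 further: 0% = median plate neutral-control signal and 100% = twice that signal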
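System: CHO ldlA[mSR-BI] cells / Medium: HEPES-buffered (25 mM, pH 7.4) F12 plus 0.5% BSA / Probe or stimulus: labelled HDL, 10 µg/mL / Doses: single compound concentration, delivered by pin transfer / Schedule: 3 h, 37 °C / Measured by: DiI fluorescence, bottom read / Measure: cell-associated DiI fluorescence as measure of HDL uptake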
CAL PDZ FP-1 – CAL PDZ peptide-binding inhibitors, primary screen, biochemical, fluorescence polarization, Cer-tagged CAL PDZ, HTS; purified CAL PDZ, TMR-peptide fluorescence polarization, 1 h; 0.02% of 330,000 active; Golgi-associated PDZ and coiled-coil motif-containing protein (Homo sapiens), Q9HD26; inhibition, % at 20 µM;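 active means highest replicate inhibition of at least 40%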;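 further: plate controls were DMSO neutral control wells for no effect and unlabeled competitor peptide control wells for full effect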
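Assay system – tagged CAL PDZ protein CerCALP, purified · Timing – 1 h at RT · Compound – single point, 20 µM · Measured by – fluorescence polarization from S- and P-plane intensities, G-factor corrected · Evaluation – inhibition from polarization loss · Probe or stimulus – TMR reporter peptide T*-PRC34 · Buffer or medium – pH 7.4 phosphate-saline buffer, reducing agent, detergent, IgG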
SR-BI DiI inh – inhibitors of SR-BI mediated HDL lipid uptake, primary screen, ldlA[mSR-BI] cells, fluorescence, single point; Scavenger receptor class B member 1 (Mus musculus), Q61009; ldlA[mSR-BI] CHO cells, DiI-HDL uptake fluorescence, 3 h; inhibition, % at 12.5 µM; 0.96% of 320,000 active;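 active means mean replicate inhibition of at least 70% and a set share of replicates each scoring 70 or more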;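 further: 0% = median of neutral control wells and 100% = median of positive control wells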
Target sequence (Q61009 whole entry, looked up): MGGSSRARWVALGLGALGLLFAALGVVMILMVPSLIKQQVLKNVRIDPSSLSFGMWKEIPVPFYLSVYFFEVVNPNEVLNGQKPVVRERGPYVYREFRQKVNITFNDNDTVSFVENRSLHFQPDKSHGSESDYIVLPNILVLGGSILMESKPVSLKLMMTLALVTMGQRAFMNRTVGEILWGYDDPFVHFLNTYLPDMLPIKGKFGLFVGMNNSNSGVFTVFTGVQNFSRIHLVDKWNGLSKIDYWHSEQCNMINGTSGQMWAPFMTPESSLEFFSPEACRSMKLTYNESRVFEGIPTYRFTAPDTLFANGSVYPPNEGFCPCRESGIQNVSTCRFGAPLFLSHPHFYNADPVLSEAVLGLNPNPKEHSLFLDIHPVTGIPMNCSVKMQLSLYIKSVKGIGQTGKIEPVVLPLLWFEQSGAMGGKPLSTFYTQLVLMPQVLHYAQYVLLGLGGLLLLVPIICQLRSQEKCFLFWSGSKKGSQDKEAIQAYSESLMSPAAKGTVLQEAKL
CAL PDZ FP-2 – untagged CAL PDZ binding inhibitors, primary screen, biochemical, fluorescence polarization, HTS; Golgi-associated PDZ and coiled-coil motif-containing protein (Homo sapiens), Q9HD26; purified CAL PDZ, TMR-peptide fluorescence polarization, 1 h; inhibition, % at 24.9 µM; 0.92% of 300,000 active;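 active means mean inhibition of at least 30% with at least half of replicates also reaching 30%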;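 further: 0% = DMSO neutral control and 100% = excess unlabeled competitor peptide PRC23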
An asterisk follows results filed as active; x = no result given; + = active, no number. Compounds with a hit are over-represented: about 2.8% of the library has one in this group of screens.

SMILES	dFosB activator	SR-BI DiI-HDL act	CAL PDZ FP-1	SR-BI DiI inh	CAL PDZ FP-2
COc1ccc(NC(=O)COC(=O)CCC2CCCC2)c(OC)c1	-2	16	-2	-16	-4
COc1ccc2oc(=O)c(C(=O)NC(C)c3ccccc3)cc2c1 (centres undefined)	-4	-8	-2	8	x
Cc1ccccc1/C(N)=N/OC(=O)N1c2ccccc2Sc2ccccc21	-3	-45	-1	45	0
O=C(CCCc1nc(-c2ccc(Cl)cc2)no1)NC1CCCC1	-2	-15	-1	15	74*
O=C(NC(Cc1ccccc1)C(=O)O)/C(=C\c1ccc(F)cc1)NC(=O)c1ccco1 (centres undefined)	-7	-4	1	4	-8
CN(c1ccccc1)S(=O)(=O)c1cccc(C(=O)N2CCCCCC2)c1	-4	-5	-1	5	39*
C=CCN(c1ccccc1OC)S(=O)(=O)c1ccc(Cl)c(C(=O)Nc2ccc(N3CCOCC3)cc2)c1	-5	-96	-1	96*	-2
CCC1Nc2ncnc(N3CCN(c4ccccn4)CC3)c2N(Cc2ccc(Cl)cc2)C1=O (centres undefined)	-1	-5	0	5	-2
O=C(CSc1nc2c(sc3ccccc32)c(=O)n1Cc1ccccc1)NCC1CCCO1 (centres undefined)	13	14	89*	-14	4
Nc1ccc(OCCCc2c(N)nc(N)nc2N)cc1	21*	-9	1	9	-5
CC1(C)C(=O)OC(c2c(F)c(F)c(F)c(F)c2F)C2(CCCCC2)C1=O (centres undefined)	4	-77	0	77*	x
O=C(N/N=C/c1cccnc1)c1cccc(F)c1	2	2	x	-2	52*
Cc1sc2nc(COC(=O)c3cccc(OC(F)F)c3)[nH]c(=O)c2c1C	-5	-4	0	4	56*
Cc1ccc(NC(=O)CN(C)C(=O)COc2cccc3ccc(C)nc23)cc1	-3	-16	0	16	71*
Cc1c(C(=O)N/N=C/c2c(O)ccc3ccccc23)nnn1-c1nonc1N	38*	-10	-2	10	-3
COc1ccc(NC(=O)CSc2nc3scc(C)c3c(=O)[nH]2)cc1	11	-6	-1	6	-2
COc1ccccc1C(=O)N=c1sc2c(C)ccc(OC)c2n1C	-5	x	-1	x	-3
O=C(CCN1CCOCC1)Nc1cc(C(=O)Nc2ccccc2F)ccc1N1CC2CC(C1)c1cccc(=O)n1C2 (centres undefined)	-11	22	-1	-22	69*
COc1ccc(C2=NN(C(=O)COC(=O)c3ccc(NC(=O)CC#N)cc3)C(c3ccco3)C2)cc1 (centres undefined)	-5	-50	-1	50	-1
O=C(CCCN1C(=O)/C(=C\c2cccs2)SC1=S)Nc1ccc(O)cc1	0	x	0	x	x
NCCc1c(-c2ccccc2)n(-c2ccccc2)c2ccccc12	1	-4	0	4	5
CCOc1ccc(NC(=O)c2ccc(NC(=O)COC(=O)Cc3ccc(OC)cc3)cc2)cc1	1	-61	-1	61	-4
COc1cccc(/C(C)=N/N=C(\C)c2cccc(OC)c2)c1	-4	-6	-1	6	1
O=C(c1ccco1)N1N=C(c2cccs2)CC1c1ccccc1O (centres undefined)	27*	1	-1	-1	-2
Oc1ccccc1/C=N/Nc1nc2ccccc2o1	6	-93	-2	93*	-1
COc1cc(NS(=O)(=O)c2ccc(-c3ccc(=O)[nH]n3)o2)cc(OC)c1OC	-1	10	0	-10	5
CC[C@H](C)Cc1cn([C@@H](CCCN=C(NC(=O)OC(C)(C)C)NC(=O)OC(C)(C)C)C(=O)NCCCCCCCCCCC(=O)N2CCN(C(=O)OC(C)(C)C)CC2)nn1	33*	-14	-1	14	-4
N#Cc1cnc2nc(SCc3ccccc3)nn2c1	-2	10	x	-10	-2
Cc1ccnc2nc(C(=O)OCCOc3ccc(Cl)cc3)nn12	-5	10	-1	-10	-1
COc1ccc(Cl)cc1C(=O)NNC(=O)CNC(=O)c1ccc(C)s1	-8	14	1	-14	54*
